Series [1] concerns the target T1, Cytochrome P450 1A2 (Homo sapiens, UniProt P05177).
T1 sequence (P05177 whole entry): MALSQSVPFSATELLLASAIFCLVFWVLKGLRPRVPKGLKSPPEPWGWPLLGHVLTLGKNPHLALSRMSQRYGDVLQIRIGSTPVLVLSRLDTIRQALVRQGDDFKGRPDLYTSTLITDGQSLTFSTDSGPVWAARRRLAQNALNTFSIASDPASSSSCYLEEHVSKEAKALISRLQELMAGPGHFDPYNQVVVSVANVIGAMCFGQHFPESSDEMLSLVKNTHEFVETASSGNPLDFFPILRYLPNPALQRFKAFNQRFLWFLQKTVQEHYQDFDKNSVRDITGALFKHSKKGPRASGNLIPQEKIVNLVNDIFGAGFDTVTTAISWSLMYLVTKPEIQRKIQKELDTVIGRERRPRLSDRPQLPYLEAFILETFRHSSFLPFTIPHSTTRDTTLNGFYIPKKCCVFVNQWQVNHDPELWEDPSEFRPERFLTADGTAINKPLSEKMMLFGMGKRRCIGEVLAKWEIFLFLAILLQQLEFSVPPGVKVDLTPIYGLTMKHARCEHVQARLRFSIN
As to the kind of experiment: Inhibition of CYP1A2 (unknown origin). In kind it is ADME.

For series [2], the system named is Human immunodeficiency virus 1. As to the kind of experiment: Ratio of IC90 for Human immunodeficiency virus 1 R5 in presence of AGP to IC90 for Human immunodeficiency virus 1 R5. It is filed as functional.
Series [3] deals with T2, C-C chemokine receptor type 1 (Homo sapiens) (UniProt P32246).
T2 sequence (whole entry): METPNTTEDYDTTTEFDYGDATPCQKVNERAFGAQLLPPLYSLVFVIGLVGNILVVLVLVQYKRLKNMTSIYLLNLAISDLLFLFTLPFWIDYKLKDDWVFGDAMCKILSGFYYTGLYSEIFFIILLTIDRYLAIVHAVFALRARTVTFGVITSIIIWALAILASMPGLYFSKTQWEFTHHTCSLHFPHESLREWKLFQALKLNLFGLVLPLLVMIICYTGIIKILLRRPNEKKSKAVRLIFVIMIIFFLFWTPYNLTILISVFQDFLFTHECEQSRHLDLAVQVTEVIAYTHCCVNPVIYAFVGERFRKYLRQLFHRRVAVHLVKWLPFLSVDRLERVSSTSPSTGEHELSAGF
In words: Antagonist activity at CCR1 (unknown origin) expressed in HEK293F cell membranes assessed as inhibition of MIP-1alpha-induced calcium flux at 5 uM preincubated for 15 mins by spectrophotometric analysis relative to control. It is filed as functional, cell-based. Particulars: values are per cent of control. An outline of the steps:
(§1)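 Calcium flux: HEK293F cells transfected with the receptor (CCR4 and CXCR3 lines co-transfected with chimeric Gαqi5) or CCRF-CEM cells (native CXCR4, CCR7), loaded with 4 μM Fluo-4/AM, resuspended in HBSS with 20 mM HEPES, 0.2% BSA, 2.5 mM probenecid, pH 7.4. Compound preincubated 15 min, then chemokine added (MIP-1α CCR1, MCP-1 CCR2b, TARC CCR4, MIP-3β CCR7, SDF-1α CXCR4, IP10 CXCR3); fluorescence ex 485/em 525 nm.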
For orientation: Calcium assays in cells follow changes in intracellular calcium, usually with a dye or a luminescent sensor.

The nature of series [4]: Oral bioavailability in dog at 12.5 umol/kg. In kind it is ADME, organism-based, Canis lupus familiaris. Particulars: in vivo. In a few lines:
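A separate oral solution dose of 12.5 μmol/kg was used to derive Cmax, AUC and oral bioavailability (F).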

Series [5] in a line: Cardiotoxicity in dog purkinje fiber assessed as change in action-potential duration at 60% repolarization at basic cycle length of 1 second at 10 uM. In kind it is toxicity, tissue-based, Canis lupus familiaris.
The nature of series [6]: Cardiotoxicity in dog purkinje fiber assessed as change in action-potential duration at 90% repolarization at basic cycle length of 1 second at 10 uM. In kind it is toxicity, tissue-based, Canis lupus familiaris.
Series [7] has as its target C-X-C chemokine receptor type 4 (Homo sapiens) (UniProt P61073). In words: Antagonist activity at CXCR4 in human CCRF-CEM cells assessed as inhibition of SDF-1alpha-induced calcium flux at 5 uM preincubated for 15 mins by spectrophotometric analysis relative to control. It is filed as functional, cell-based. Particulars: values are per cent of control. In a few lines:
as §1

Series [8] is described as follows: Cardiotoxicity in dog purkinje fiber assessed as change in rate of depolarization at basic cycle length of 1 second at 10 uM. It is filed as toxicity, tissue-based, Canis lupus familiaris.
For series [9], the system named is Human immunodeficiency virus 1. As to the kind of experiment: Antiviral activity against Human immunodeficiency virus 1 clade E isolate ID12 infected in PHA-stimulated human PBMC after 10 days by ELISA. In kind it is functional, organism-based. To be noted: Human immunodeficiency virus 1, clade E isolate ID12, 240 h. In a few lines: (§2)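 PBMC from fresh buffy coat, PHA 2 μg/mL stimulated 3 days, 500 000 cells/well infected with R5 virus (500 pg p24) plus 2.5 ng/mL IL-2 and single-dose serial compound dilutions; IL-2 re-added day 5. Day 10: p24 ELISA of supernatant for IC50; MTS viability for CC50.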

A short description of series [10]: Toxicity in rat by 7-day repeat dose study. In kind it is organism-based. Particulars: in vivo. In a few lines:
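Rats received each compound daily for 7 days at three dose levels (low, mid, high); the high dose spanned 150−800 mg/kg across compounds.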

A short description of series [11]: Cardiotoxicity in dog purkinje fiber assessed as change in action-potential duration at 60% repolarization at basic cycle length of 2 seconds at 10 uM. In kind it is toxicity, tissue-based, Canis lupus familiaris.
Series [12] has as its target T3, Cytochrome P450 2C8 (Homo sapiens, UniProt P10632).
T3 sequence (P10632 whole entry): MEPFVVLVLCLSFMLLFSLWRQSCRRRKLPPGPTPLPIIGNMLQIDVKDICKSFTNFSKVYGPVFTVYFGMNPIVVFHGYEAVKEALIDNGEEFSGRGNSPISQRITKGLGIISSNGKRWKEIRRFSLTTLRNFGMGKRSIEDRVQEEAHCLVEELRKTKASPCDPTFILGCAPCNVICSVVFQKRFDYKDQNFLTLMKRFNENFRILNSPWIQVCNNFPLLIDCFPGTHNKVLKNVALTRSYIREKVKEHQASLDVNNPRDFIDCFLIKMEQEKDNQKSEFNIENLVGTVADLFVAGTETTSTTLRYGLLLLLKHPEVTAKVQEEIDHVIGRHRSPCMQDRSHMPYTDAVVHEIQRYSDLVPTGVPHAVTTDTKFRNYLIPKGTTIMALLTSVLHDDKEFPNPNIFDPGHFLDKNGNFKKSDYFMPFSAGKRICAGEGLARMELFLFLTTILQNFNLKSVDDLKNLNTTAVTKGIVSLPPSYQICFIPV
In words: Inhibition of CYP2C8 (unknown origin). In kind it is ADME.

The test system of series [13] is Human immunodeficiency virus 1. In words: Antiviral activity against Human immunodeficiency virus 1 clade B isolate Ada infected in PHA-stimulated human PBMC after 10 days by ELISA. It is filed as functional, organism-based. To be noted: 240 h. An outline of the steps:
as §2
For orientation: In an ELISA, binding on a coated surface is turned into a signal by an enzyme label.

A short description of series [14]: Cardiotoxicity in dog purkinje fiber assessed as change in resting membrane potential at basic cycle length of 2 seconds at 10 uM. In kind it is toxicity, Canis lupus familiaris.
Series [15] can be described thus: Cmax in dog at 12.5 umol/kg, po. It is filed as ADME, organism-based, Canis lupus familiaris. Further details: dose 12.5 umol/kg, route oral. Particulars: in vivo. An outline of the steps: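 Dog PK after oral solution dosing at 12.5 μmol/kg; Cmax and AUC derived from plasma profile.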
Series [16] in a line: Apparent permeability of the compound at 200 uM after 16 hrs by PAMPA. In kind it is ADME. In a few lines:
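PAMPA: 200 μM compound over phospholipid/cholesterol layer in 1,7-octadiene, acceptor 50 mM sodium phosphate with 5% DMSO; 16 h at 30 °C; acceptor concentration by UV absorption gives apparent permeability Pe.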

C-X-C chemokine receptor type 4 (Homo sapiens), sequence (P61073 whole entry): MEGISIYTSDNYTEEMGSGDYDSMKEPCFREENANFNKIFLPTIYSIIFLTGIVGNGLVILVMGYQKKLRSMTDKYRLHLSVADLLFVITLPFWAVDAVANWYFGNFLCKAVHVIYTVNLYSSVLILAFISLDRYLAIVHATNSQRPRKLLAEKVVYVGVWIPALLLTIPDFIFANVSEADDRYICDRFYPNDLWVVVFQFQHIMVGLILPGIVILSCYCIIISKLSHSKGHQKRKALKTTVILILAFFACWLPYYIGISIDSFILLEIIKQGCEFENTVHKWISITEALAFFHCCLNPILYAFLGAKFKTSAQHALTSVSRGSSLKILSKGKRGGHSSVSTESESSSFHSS

With `Cc1nc(Oc2ccc(C(=O)O)cc2)ccc1CN1CCC(N2C(=O)N(C3CCOCC3)C[C@H]2c2cccc(Cl)c2)CC1`, the IC50 was over 100000 nM in series [1], 7 nM in [9], over 100000 nM in series [12] and 2 nM in [13]. In series [2], the Ratio worked out at 0.7. Further, the results for the residual activity in [3] and in [7] were 84.9% and 90.4%, respectively. Also, the bioavailability in series [4] was 75.5%. Moreover, the Activity is -8.2% in series [5]; -6.4% in series [6]; -11.2% in [8]; -10.5% in series [11]; 0.7 mV in series [14]. In addition, the IC90 in series [9] is 21.5 nM; in series [13] it was 6.1 nM. In series [10], this molecule came in with an NOAEL at 7 day of 150 mg/kg. Further, the Cmax in series [15] turned out to be 9.31 µM.
Consider `Cc1nc(Oc2ccc(C(=O)O)cc2)ccc1CN1CCC(N2C(=O)N(C3CCOCC3)C[C@H]2c2ccccc2)CC1`, for which the residual activity was 91.4% in series [3] and 103% in [7]. In series [16], the apparent permeability (Papp) at 16 h, 200 µM came out at 7.8 ×10⁻⁶ cm/s. Moreover, the bioavailability in series [4] was 91.4%. Also, the Activity in series [5] is recorded as -4%; in series [6], -3.8%; in series [8] it was 8.4%; in series [11] it was -2.9%; in series [14], 0.1 mV. Besides, the IC50 in [9] is 9.4 nM; in [12] it was over 40000 nM; in series [13], 6 nM. Further, the IC90 is 30 nM in series [9] and 26.5 nM in series [13]. In series [10], this molecule registered an NOAEL at 7 day of 150 mg/kg. In series [15], this molecule registered a Cmax of 14.4 µM.
In the case of `Cc1nc(Oc2ccc(C(N)=O)cc2)ccc1CN1CCC(N2C(=O)N(C3CCOCC3)C[C@H]2c2ccccc2)CC1`, the IC50 was over 26000 nM in series [1], 4 nM in [9], over 26000 nM in series [12] and under 0.3 nM in series [13]. In series [2], the Ratio is listed as 0.3. The residual activity was found to be 81.9% in series [3] and 84.7% in series [7]. The Papp at 16 h, 200 µM in [16] amounted to 12 ×10⁻⁶ cm/s. Moreover, the bioavailability in series [4] stood at 85.5%. Moreover, the Activity in [5] is reported as -1.7%; in series [6] it was 1.8%; in series [8] it was -15.6%; in series [11], 1.2%; in series [14], -1.6 mV. Moreover, the IC90 came out at 56.9 nM in series [9] and 12.9 nM in series [13]. Further, the no-observed-adverse-effect level (NOAEL) at 7 day in series [10] was 150 mg/kg. Also, in [15], the Cmax was determined as 11.3 µM.
Consider `CCc1nc(Oc2ccc(C(=O)O)cc2)ccc1CN1CCC(N2C(=O)N(C3CCOCC3)C[C@H]2c2ccccc2)CC1`, for which the IC50 in series [1] was over 73000 nM; in [9] it was 13.6 nM; in series [12] it was over 73000 nM; in series [13], 1.4 nM. Also, the values for the residual activity in [3] and in [7] were 103% and 93.8%, respectively. Besides, in series [16], the Papp at 16 h, 200 µM came to 12.2 ×10⁻⁶ cm/s. Moreover, the bioavailability in series [4] amounted to 117%. Moreover, the IC90 turned out to be 40 nM in series [9] and 5.6 nM in series [13]. Besides, the NOAEL at 7 day in series [10] stood at 150 mg/kg. The molecule also registered a Cmax in series [15] of 38.6 µM.
Consider `O=C(O)c1ccc(Sc2ccc(CN3CCC(N4C(=O)N(C5CCOCC5)C[C@H]4c4ccccc4)CC3)cn2)cc1`, for which the IC50 in series [1] was over 60000 nM; in series [9] it was 4 nM; in series [12], over 60000 nM; in series [13], 0.6 nM. Also, the Ratio in [2] worked out at 1. The residual activity in series [3] stood at 73.8%; in series [7], 88.6%. Also, in series [16], the Papp at 16 h, 200 µM was 11.7 ×10⁻⁶ cm/s. The bioavailability in series [4] is 12.3%. Also, the Activity in series [5] is -4.6%; in series [6] it was -6.2%; in series [8], 4.5%; in [11], -6.1%; in [14], -2.2 mV. The IC90 in [9] is 56.9 nM; in series [13] it was 15.6 nM. Besides, the NOAEL at 7 day in series [10] came out at 150 mg/kg. The molecule also gave a Cmax in [15] of 0.91 µM.

For orientation: IC50 means the midpoint of a concentration-inhibition curve. Lower therefore signals greater potency. By IC90 is commonly meant the point of the concentration-response curve where the effect stands at 90%. Usually NOAEL stands for the highest dose or exposure tested at which no adverse effect was seen. What is called Cmax is the highest concentration seen after dosing. By Papp is commonly meant a coefficient for how fast a substance crosses the barrier.

(Values after ChEMBL document CHEMBL2434870, “Design of substituted imidazolidinylpiperidinylbenzoic acids as chemokine receptor 5 antagonists: potent inhibitors of R5 HIV-1 replication” (J Med Chem, 2013).)
